Calls of active or inactive are those of the source. The rule behind the calls is not given here.
Tests used:
Androgen receptor = biological target: T1, Androgen receptor (Homo sapiens, UniProt P10275); experiment: Antagonist activity at human AR expressed in human HeLa cells co-transfected with MMTV-Luc-Hyg after 48 hrs by transient-luciferase reporter gene assay; assay type: functional, cell-based
T1 sequence (P10275 whole entry): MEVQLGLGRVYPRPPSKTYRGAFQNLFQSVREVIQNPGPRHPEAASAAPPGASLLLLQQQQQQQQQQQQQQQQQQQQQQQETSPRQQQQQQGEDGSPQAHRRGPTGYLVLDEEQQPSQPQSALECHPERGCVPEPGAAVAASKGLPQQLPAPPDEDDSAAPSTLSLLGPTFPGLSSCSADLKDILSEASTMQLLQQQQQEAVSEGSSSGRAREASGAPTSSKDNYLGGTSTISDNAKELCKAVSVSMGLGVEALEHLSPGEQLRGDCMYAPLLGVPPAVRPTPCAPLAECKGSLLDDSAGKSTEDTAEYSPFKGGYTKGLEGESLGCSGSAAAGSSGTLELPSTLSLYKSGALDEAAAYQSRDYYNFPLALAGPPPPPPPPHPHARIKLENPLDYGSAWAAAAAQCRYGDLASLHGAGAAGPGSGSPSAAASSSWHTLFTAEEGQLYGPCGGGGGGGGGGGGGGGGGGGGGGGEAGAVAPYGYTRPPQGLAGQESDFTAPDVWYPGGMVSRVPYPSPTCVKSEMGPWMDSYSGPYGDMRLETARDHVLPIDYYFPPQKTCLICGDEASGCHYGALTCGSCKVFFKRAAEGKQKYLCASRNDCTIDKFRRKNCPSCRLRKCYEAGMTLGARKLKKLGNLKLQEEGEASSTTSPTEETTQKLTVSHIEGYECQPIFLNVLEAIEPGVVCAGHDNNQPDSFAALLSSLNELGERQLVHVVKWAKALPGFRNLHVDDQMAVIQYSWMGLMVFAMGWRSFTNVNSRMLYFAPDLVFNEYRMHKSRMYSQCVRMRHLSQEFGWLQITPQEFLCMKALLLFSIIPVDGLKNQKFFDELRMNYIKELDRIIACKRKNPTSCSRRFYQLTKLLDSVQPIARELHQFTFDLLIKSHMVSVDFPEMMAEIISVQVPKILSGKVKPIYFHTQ

[1] = Metabolic stability in human liver microsomes assessed as compound remaining after 15 mins by LC-MS/MS analysis; assay type: ADME, Microsome; details: read-out: Stability
Method in brief: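 Human liver microsomes in phosphate buffer (pH 7.4) with NADPH added. Percent of parent compound remaining measured after 15 min.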

[2] = Membrane permeability by PAMPA assay; assay type: ADME; details: read-out: permeability
hERG (KCNH2) = hERG (KCNH2) (Homo sapiens, UniProt Q12809); experiment: Inhibition of human ERG at 10 uM by whole cell patch-clamp technique
Method in brief: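 hERG current recorded by whole-cell patch clamp; one experiment run in duplicate.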

[3] = biological target: T2, Androgen receptor (Homo sapiens) (UniProt P10275); details: HeLa
T2 sequence (whole entry): T1 sequence (P10275 whole entry)

Mus musculus [4] = organism: Mus musculus; experiment: Antiandrogenic activity in castrated mouse assessed as reduction in wet weight gain of seminal vesicle; assay type: functional
Method in brief: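 Castrated mice, n = 4 or 5 per group; antiandrogenic activity read as change in seminal vesicle wet weight.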

LNCaP [5] = experiment: Antitumor activity against human bicalutamide-resistant LNCAP cells xenografted in SCID mouse assessed as inhibition of tumor growth at 10 mg/kg, po qd for seven cycles of 5 days on, 2 days off; assay type: functional, organism-based; parameters: dose 10 mg/kg
Method in brief: (§1)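 LNCaP-BC2 cells (2 × 10^6) inoculated subcutaneously into castrated 6-week-old male SCID mice. Randomised at tumour size 90–400 mm3, n = 5 per group. Oral dosing once daily in 5% gum arabic at 10 mL/kg, seven cycles of 5 days on and 2 days off. Tumour size and plasma PSA measured after 17 days. PSA expressed as day 17 level relative to day 0 level.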

LNCaP [6] = experiment: Antitumor activity against human bicalutamide-resistant LNCAP cells xenografted in SCID mouse assessed as inhibition of tumor growth at 100 mg/kg, po qd for seven cycles of 5 days on, 2 days off; assay type: functional, organism-based; parameters: dose 100 mg/kg; method in brief: as §1
Mus musculus [7] = experiment: Inhibition of prostate specific antigen production in human bicalutamide-resistant LNCAP cells xenografted SCID mouse at 10 mg/kg, po qd for seven cycles of 5 days on and 2 days off measured on day 17; assay type: functional, organism-based; parameters: dose 10 mg/kg; method in brief: as §1
Mus musculus [8] = experiment: Inhibition of prostate specific antigen production in human bicalutamide-resistant LNCAP cells xenografted SCID mouse at 100 mg/kg, po qd for seven cycles of 5 days on and 2 days off measured on day 17; assay type: functional, organism-based; parameters: dose 100 mg/kg; method in brief: as §1
[9] = Metabolic stability in monkey liver microsomes assessed as compound remaining after 30 mins by LC-MS/MS analysis; assay type: ADME, Macaca mulatta, Microsome; details: rhesus monkey, read-out: Stability
[10] = Metabolic stability in rat liver microsomes assessed as compound remaining after 30 mins by LC-MS/MS analysis; assay type: ADME, Microsome; details: read-out: Stability
[11] = Metabolic stability in dog liver microsomes assessed as compound remaining after 30 mins by LC-MS/MS analysis; assay type: ADME, Canis lupus familiaris, Microsome; details: read-out: Stability
[12] = Metabolic stability in human liver microsomes assessed as compound remaining after 30 mins by LC-MS/MS analysis; assay type: ADME, Microsome; details: read-out: Stability
[13] = Metabolic stability in mouse liver microsomes assessed as compound remaining after 30 mins by LC-MS/MS analysis; assay type: ADME, Microsome; details: read-out: Stability
Canis familiaris = experiment: Cardiotoxicity in anesthetized dog assessed as QT prolongation by electrocardiographic analysis; assay type: toxicity, organism-based, Canis lupus familiaris; details: in vivo

hERG (KCNH2), sequence (Q12809 whole entry): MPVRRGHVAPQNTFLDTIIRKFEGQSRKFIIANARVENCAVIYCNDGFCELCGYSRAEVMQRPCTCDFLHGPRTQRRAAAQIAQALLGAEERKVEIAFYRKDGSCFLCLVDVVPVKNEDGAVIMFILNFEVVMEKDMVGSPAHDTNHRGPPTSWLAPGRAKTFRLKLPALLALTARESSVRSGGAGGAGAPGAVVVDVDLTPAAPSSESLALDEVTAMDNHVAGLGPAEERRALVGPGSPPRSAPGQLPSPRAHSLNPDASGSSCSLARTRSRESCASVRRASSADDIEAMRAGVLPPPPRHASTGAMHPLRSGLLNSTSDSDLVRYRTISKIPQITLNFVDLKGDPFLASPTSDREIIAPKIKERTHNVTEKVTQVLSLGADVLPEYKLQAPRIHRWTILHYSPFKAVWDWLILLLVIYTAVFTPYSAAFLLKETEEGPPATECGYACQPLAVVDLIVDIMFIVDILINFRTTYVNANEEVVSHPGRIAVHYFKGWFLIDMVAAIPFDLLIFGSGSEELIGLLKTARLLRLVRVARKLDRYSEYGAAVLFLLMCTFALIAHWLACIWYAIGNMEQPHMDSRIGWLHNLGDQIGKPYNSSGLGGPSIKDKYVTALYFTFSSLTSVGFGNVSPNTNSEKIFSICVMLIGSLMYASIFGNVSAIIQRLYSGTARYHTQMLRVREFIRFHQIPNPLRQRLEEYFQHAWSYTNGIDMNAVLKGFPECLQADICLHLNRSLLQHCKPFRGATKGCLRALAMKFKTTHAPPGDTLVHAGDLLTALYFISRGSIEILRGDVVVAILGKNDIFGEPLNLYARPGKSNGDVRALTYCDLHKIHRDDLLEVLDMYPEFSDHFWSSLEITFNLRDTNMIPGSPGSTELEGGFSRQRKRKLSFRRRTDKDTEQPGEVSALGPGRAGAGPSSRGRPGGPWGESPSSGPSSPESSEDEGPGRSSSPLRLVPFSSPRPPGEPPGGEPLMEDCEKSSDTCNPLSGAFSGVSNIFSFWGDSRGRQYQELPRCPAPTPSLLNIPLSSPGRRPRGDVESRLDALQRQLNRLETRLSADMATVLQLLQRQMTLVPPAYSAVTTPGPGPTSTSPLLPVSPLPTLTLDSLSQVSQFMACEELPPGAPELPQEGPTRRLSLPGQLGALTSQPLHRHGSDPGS

SMILES | IC50 (Androgen receptor) [µM] | remaining at 0.25 h [1] [%] | Papp [2] [×10⁻⁶ cm/s] | inhibition at 10 µM (hERG (KCNH2)) [%] | EC5 [3] [µM] | ED50 (Mus musculus [4]) [mg/kg] | inhibition (LNCaP [5]) | inhibition (LNCaP [6]) | inhibition (Mus musculus [7]) | inhibition (Mus musculus [8]) | remaining at 0.5 h [9] [%] | remaining at 0.5 h [10] [%] | remaining at 0.5 h [11] [%] | remaining at 0.5 h [12] [%] | remaining at 0.5 h [13] [%] | ED50 (Mus musculus [4]; Mus musculus, read-out: ED50) [mg/kg] | Activity (Canis familiaris)
CC1(C)C(=O)N(c2ccc(C#N)c(C(F)(F)F)c2)C(=S)N1c1ccnc(S(N)(=O)=O)c1 | 1 | 97 | 12 | 0 | > 10 | – | – | – | – | – | – | – | – | – | – | – | –
CC(O)(CS(=O)(=O)c1ccc(F)cc1)C(=O)Nc1ccc(C#N)c(C(F)(F)F)c1 (configuration not stated) [BICALUTAMIDE] | – | 99 | – | 7.4 | – | 3 | inactive | inactive | inactive | inactive | – | – | – | – | – | – | –
CC1(C)NC(=S)N(c2ccc(C#N)c(C(F)(F)F)c2)C1=O | – | – | – | – | 0.001 | – | – | – | – | – | < 0.001 | < 0.001 | < 0.001 | < 0.001 | < 0.001 | – | –
CC1(C)NC(=S)N(c2ccc(C#N)c(Cl)c2)C1=O | – | – | – | – | 0.0002 | – | – | – | – | – | 0.027 | 0.075 | < 0.001 | 0.022 | 0.038 | – | –
CC1(C)C(=O)N(c2ccc(C#N)c(C(F)(F)F)c2)C(=S)N1c1cccc(S(N)(=O)=O)c1 | 0.3 | 100 | 8.1 | 41 | > 10 | – | – | – | – | – | – | – | – | – | – | 63 | –
CC1(C)C(=O)N(c2ccc(C#N)c(Cl)c2)C(=S)N1CCCS(N)(=O)=O | – | 100 | 25 | 17 | > 10 | – | – | – | – | – | – | – | – | – | – | 10 | –
CC1(C)C(=O)N(c2ccc(C#N)c(Cl)c2)C(=S)N1c1cccc(S(N)(=O)=O)c1 | – | 100 | 1.6 | 58 | > 10 | – | – | – | – | – | – | – | – | – | – | 84 | –
CC1(C)C(=O)N(c2ccc(C#N)c(C(F)(F)F)c2)C(=S)N1c1cncc(S(N)(=O)=O)c1 | 1 | 95 | 14 | 33 | > 10 | – | – | – | – | – | – | – | – | – | – | 6 | –
CC1(C)C(=O)N(c2ccc(C#N)c(Cl)c2)C(=S)N1c1cccc(S(N)(=O)=O)n1 | 0.6 | 100 | 1.3 | 26 | > 10 | – | – | – | – | – | – | – | – | – | – | 6 | –
CC1(C)C(=O)N(c2ccc(C#N)c(C(F)(F)F)c2)C(=S)N1c1ccccc1 | 0.2 | 80 | 0.69 | – | 3 | – | – | – | – | – | – | – | – | – | – | – | –
CC1(C)C(=O)N(c2ccc(C#N)c(Cl)c2)C(=S)N1c1cncc(S(N)(=O)=O)c1 | 2 | 95 | 13 | 52 | > 10 | – | – | – | – | – | – | – | – | – | – | – | –
CC1(C)C(=O)N(c2ccc(C#N)c(C(F)(F)F)c2)C(=S)N1c1cccc(S(N)(=O)=O)n1 | 0.7 | 94 | 14 | 10 | > 10 | – | Active | Active | Active | Active | – | – | – | – | – | 7 | Non-toxic
